Measured values taken from ChEMBL document CHEMBL1134340, “GnRH antagonists: a new generation of long acting analogues incorporating p-ureido-phenylalanines at positions 5 and 6” (J Med Chem, 2001).
*1 amine or outer side, *2 acyl side, *3 side chain or, on linkers, in order; H or OH if unused. Where a SMILES comes first, the peptide text is derived from it. Side-chain parts run from the residue outwards. [ ]: non-standard residue; d: D form. dPhe(4-NHCONH2) = NC(=O)Nc1ccc(C[C@@H](N)C(=O)O)cc1; Phe(4-NHCONH2) = NC(=O)Nc1ccc(C[C@H](N)C(=O)O)cc1; dPhe(4-NH2) = Nc1ccc(C[C@@H](N)C(=O)O)cc1; dPhe(4-Cl) = N[C@H](Cc1ccc(Cl)cc1)C(=O)O; Phe(4-NH2) = Nc1ccc(C[C@H](N)C(=O)O)cc1; d2Nal = N[C@H](Cc1ccc2ccccc2c1)C(=O)O; Lys(iPr) = CC(C)NCCCC[C@H](N)C(=O)O; d3Pal = N[C@H](Cc1cccnc1)C(=O)O; CO = O=C([*:1])[*:2]

What was measured:
[1] = molecular target: T1, Gonadotropin-releasing hormone receptor (Homo sapiens, UniProt P30968); test: Antagonism of human GnHR receptor, determined in a reporter gene assay in HEK293 cells; assay type: functional, cell-based
T1 sequence (P30968 whole entry): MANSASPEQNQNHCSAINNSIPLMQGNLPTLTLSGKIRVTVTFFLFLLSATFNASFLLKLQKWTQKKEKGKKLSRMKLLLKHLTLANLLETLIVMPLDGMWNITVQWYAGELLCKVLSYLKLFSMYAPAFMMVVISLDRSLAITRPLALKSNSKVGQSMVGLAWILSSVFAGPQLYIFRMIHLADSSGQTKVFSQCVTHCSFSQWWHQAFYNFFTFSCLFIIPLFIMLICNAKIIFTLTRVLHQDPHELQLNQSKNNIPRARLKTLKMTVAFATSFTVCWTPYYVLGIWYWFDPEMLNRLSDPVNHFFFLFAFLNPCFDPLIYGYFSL
Outline: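 HEK293 cells stably expressing cloned human GnRH receptor plus luciferase reporter under LH alpha subunit promoter, plated 24 h before assay. Compound in 1% DMSO added 10 min at 37 °C, then GnRH at 3 nM final; 5 h incubation, luciferase luminescence read. Six concentrations in duplicate; blank-subtracted cps as % of GnRH control; mean of two determinations.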

[2] = organism: Rattus norvegicus; test: Compound was tested for inhibition of Leutenizing hormone release at 48 hours (intermediate duration) in castrated male rat assay; assay type: functional; parameters: concentration or dose not given beside the values
Outline: (§1)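 Male Sprague-Dawley rats (180-200 g), castrated under ether 10 days earlier, 5 per group. 50 µg/rat given sc in 100 µL 40 mM phosphate buffer with 0.1% BSA and 0.6% DMSO; acyline run as internal standard. Tail blood taken predose and at 24, 48, 72, 96 (sometimes 120) h; plasma LH by RIA. Duration classed by >80% LH inhibition at each time.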

[3] = molecular target: T1, Gonadotropin-releasing hormone receptor; test: Competitive antagonism of GnRH-induced response in the reporter gene assay; assay type: functional; conditions: read-out: pA2 (converted)
Outline: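 Same HEK293 human GnRH receptor luciferase reporter cells. Seven-point GnRH curve (10 µM to 10 pM final) run in duplicate without or with four to five increasing compound concentrations (10 min preincubation, 37 °C), then 5 h and luminescence. GnRH EC50 at each level by four-parameter logistic fit, giving pA2; mean of two determinations in duplicate.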

[4] = organism: Rattus norvegicus; test: Compound was tested for histamine release at a concentration of 100 ug/mL; assay type: functional
Outline: (§2)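 Sprague-Dawley rat peritoneal mast cells, Percoll-purified, in heparinized balanced salt solution with albumin, pH 7.2. Cells exposed to compound or vehicle for 2 min at 37 °C. Supernatant histamine measured spectrofluorometrically after o-phthalaldehyde derivatization; pellets lysed for retained histamine. Reported as % of total histamine released, corrected for spontaneous release in vehicle.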

[5] = organism: Rattus norvegicus; test: Compound was tested for inhibition of Leutenizing hormone release at 96 hours (very long duration) in castrated male rat assay; assay type: functional; parameters: concentration or dose not given beside the values; outline: as §1
[6] = organism: Rattus norvegicus; test: Compound was tested for inhibition of Leutenizing hormone release at 72 hours (long duration) in castrated male rat assay; assay type: functional; parameters: concentration or dose not given beside the values; outline: as §1
[7] = organism: Rattus norvegicus; test: Compound was tested for histamine release at a concentration of 30 ug/mL; assay type: functional; outline: as §2

| SMILES | IC50 [1] | Kb [3] | Inhibition [2] | further results |
| --- | --- | --- | --- | --- |
| CC(=O)N[C@H](Cc1ccc2ccccc2c1)C(=O)N[C@H](Cc1ccc(Cl)cc1)C(=O)N[C@H](Cc1cccnc1)C(=O)N[C@@H](CO)C(=O)N[C@@H](Cc1ccc(NC(=O)[C@@H]2CC(=O)NC(=O)N2)cc1)C(=O)N[C@H](Cc1ccc(NC(N)=O)cc1)C(=O)N[C@@H](CC(C)C)C(=O)N[C@@H](CCCCNC(C)C)C(=O)N1CCC[C@H]1C(=O)N[C@H](C)C(N)=O [DEGARELIX] | 8.8 nM | 0.631 nM | >80% |  |
| CCNC(=O)[C@@H]1CCCN1C(=O)[C@H](CCCCNC(C)C)NC(=O)[C@H](CC(C)C)NC(=O)[C@@H](Cc1ccc(CNC(N)=O)cc1)NC(=O)[C@H](Cc1ccc(NC(=O)[C@@H]2CC(=O)NC(=O)N2)cc1)NC(=O)[C@H](CO)NC(=O)[C@@H](Cc1cccnc1)NC(=O)[C@@H](Cc1ccc(Cl)cc1)NC(=O)[C@@H](Cc1ccc2ccccc2c1)NC(C)=O |  |  | >80% |  |
| CC(=O)N[C@H](Cc1ccc2ccccc2c1)C(=O)N[C@H](Cc1ccc(Cl)cc1)C(=O)N[C@H](Cc1cccnc1)C(=O)N[C@@H](CO)C(=O)N[C@@H](Cc1ccc(NC(=O)[C@@H]2CC(=O)NC(=O)N2)cc1)C(=O)N[C@H](Cc1ccc(NC(N)=O)cc1)C(=O)N[C@@H](CC(C)C)C(=O)N[C@@H](CCCCNC(C)C)C(=O)N1CCC[C@H]1C(=O)N[C@H](C)CO |  |  |  | Inhibition [5]: >80% |
| CC(=O)N[C@H](Cc1ccc2ccccc2c1)C(=O)N[C@H](Cc1ccc(Cl)cc1)C(=O)N[C@H](Cc1cccnc1)C(=O)N[C@@H](CO)C(=O)N[C@@H](Cc1ccc(NC(=O)[C@@H]2CC(=O)NC(=O)N2)cc1)C(=O)N[C@H](Cc1ccc(CNC(N)=O)cc1)C(=O)N[C@@H](CC(C)C)C(=O)N[C@@H](CCCCNC(C)C)C(=O)N1CCC[C@H]1C(=O)N[C@H](C)CO | 7.8 nM | 1 nM |  | Inhibition [5]: >80% |
| CC(=O)Nc1ccc(C[C@H](NC(=O)[C@H](CO)NC(=O)[C@@H](Cc2cccnc2)NC(=O)[C@@H](Cc2ccc(Cl)cc2)NC(=O)[C@@H](Cc2ccc3ccccc3c2)NC(C)=O)C(=O)N[C@H](Cc2ccc(CNC(N)=O)cc2)C(=O)N[C@@H](CC(C)C)C(=O)N[C@@H](CCCCNC(C)C)C(=O)N2CCC[C@H]2C(=O)N[C@H](C)C(N)=O)cc1 |  |  | >80% |  |
| CCNC(=O)[C@@H]1CCCN1C(=O)[C@H](CCCCNC(C)C)NC(=O)[C@H](CC(C)C)NC(=O)[C@@H](Cc1ccc(NC(N)=O)cc1)NC(=O)[C@H](Cc1ccc(NC(=O)[C@@H]2CC(=O)NC(=O)N2)cc1)NC(=O)[C@H](CO)NC(=O)[C@@H](Cc1cccnc1)NC(=O)[C@@H](Cc1ccc(Cl)cc1)NC(=O)[C@@H](Cc1ccc2ccccc2c1)NC(C)=O |  |  |  | Inhibition [6]: >80% |
| CNC(=O)Nc1ccc(C[C@H](NC(=O)[C@H](CO)NC(=O)[C@@H](Cc2cccnc2)NC(=O)[C@@H](Cc2ccc(Cl)cc2)NC(=O)[C@@H](Cc2ccc3ccccc3c2)NC(C)=O)C(=O)N[C@H](Cc2ccc(NC(=O)NC)cc2)C(=O)N[C@@H](CC(C)C)C(=O)N[C@@H](CCCCNC(C)C)C(=O)N2CCC[C@H]2C(=O)N[C@H](C)C(N)=O)cc1 (Ac-[d2Nal][dPhe(4-Cl)][d3Pal]S[Phe(4-NH2)]([CO-NHMe])[dPhe(4-NH2)]([CO-NHMe])L[Lys(iPr)]P[dA]-NH2) |  |  | >80% |  |
| CC(=O)N[C@H](Cc1ccc2ccccc2c1)C(=O)N[C@H](Cc1ccc(Cl)cc1)C(=O)N[C@H](Cc1cccnc1)C(=O)N[C@@H](CO)C(=O)N[C@@H](Cc1ccc(NC(=O)[C@@H]2CC(=O)NC(=O)N2)cc1)C(=O)N[C@H](Cc1ccc(CNC(N)=O)cc1)C(=O)N[C@@H](CC(C)C)C(=O)N[C@@H](CCCCNC(C)C)C(=O)N1CCC[C@H]1C(=O)N[C@@H](C)CO | 5.5 nM | 0.631 nM |  | Inhibition [5]: >80% |
| CC(=O)N[C@H](Cc1ccc2ccccc2c1)C(=O)N[C@H](Cc1ccc(Cl)cc1)C(=O)N[C@H](Cc1cccnc1)C(=O)N[C@@H](CO)C(=O)N[C@@H](Cc1ccc(NC(=O)[C@@H]2CC(=O)NC(=O)N2)cc1)C(=O)N[C@H](Cc1ccc(NC(=O)[C@@H]2CC(=O)NC(=O)N2)cc1)C(=O)N[C@@H](CC(C)C)C(=O)N[C@@H](CCCCNC(C)C)C(=O)N1CCC[C@H]1C(=O)N[C@H](C)C(N)=O |  |  |  | Inhibition [6]: >80%; HR [4]: 11%; HR [7]: <10% |
| CC(=O)Nc1ccc(C[C@H](NC(=O)[C@H](CO)NC(=O)[C@@H](Cc2cccnc2)NC(=O)[C@@H](Cc2ccc(Cl)cc2)NC(=O)[C@@H](Cc2ccc3ccccc3c2)NC(C)=O)C(=O)N[C@H](Cc2ccc(NC(=O)[C@@H]3CC(=O)NC(=O)N3)cc2)C(=O)N[C@@H](CC(C)C)C(=O)N[C@@H](CCCCNC(C)C)C(=O)N2CCC[C@H]2C(=O)N[C@H](C)C(N)=O)cc1 |  |  | >80% | HR [4]: 64%; HR [7]: 17% |

Now from value to compound, other results behind:

| IC50 [1] | Kb [3] | SMILES | Inhibition [2] | further results |
| --- | --- | --- | --- | --- |
| 4.3 nM | 1.26 nM | CC(=O)Nc1ccc(C[C@@H](NC(=O)[C@H](Cc2ccc(NC(=O)[C@@H]3CC(=O)NC(=O)N3)cc2)NC(=O)[C@H](CO)NC(=O)[C@@H](Cc2cccnc2)NC(=O)[C@@H](Cc2ccc(Cl)cc2)NC(=O)[C@@H](Cc2ccc3ccccc3c2)NC(C)=O)C(=O)N[C@@H](CC(C)C)C(=O)N[C@@H](CCCCNC(C)C)C(=O)N2CCC[C@H]2C(=O)N[C@H](C)C(N)=O)cc1 |  | HR [4]: 54%; Inhibition [5]: >80% |
| 7.2 nM |  | CC(=O)Nc1ccc(C[C@@H](NC(=O)[C@H](Cc2ccc(NC(N)=O)cc2)NC(=O)[C@H](CO)NC(=O)[C@@H](Cc2cccnc2)NC(=O)[C@@H](Cc2ccc(Cl)cc2)NC(=O)[C@@H](Cc2ccc3ccccc3c2)NC(C)=O)C(=O)N[C@@H](CC(C)C)C(=O)N[C@@H](CCCCNC(C)C)C(=O)N2CCC[C@H]2C(=O)N[C@H](C)C(N)=O)cc1 (Ac-[d2Nal][dPhe(4-Cl)][d3Pal]S[Phe(4-NHCONH2)][dPhe(4-NH2)](Ac)L[Lys(iPr)]P[dA]-NH2) | >80% |  |
| 9.1 nM | 0.631 nM | CC(=O)Nc1ccc(C[C@@H](NC(=O)[C@H](Cc2ccc(NC(=O)[C@@H]3CNC(=O)N3)cc2)NC(=O)[C@H](CO)NC(=O)[C@@H](Cc2cccnc2)NC(=O)[C@@H](Cc2ccc(Cl)cc2)NC(=O)[C@@H](Cc2ccc3ccccc3c2)NC(C)=O)C(=O)N[C@@H](CC(C)C)C(=O)N[C@@H](CCCCNC(C)C)C(=O)N2CCC[C@H]2C(=O)N[C@H](C)C(N)=O)cc1 |  | Inhibition [6]: >80% |
| 10.8 nM |  | CC(=O)Nc1ccc(C[C@@H](NC(=O)[C@H](Cc2ccc(NC(=O)[C@H]3CNC(=O)N3)cc2)NC(=O)[C@H](CO)NC(=O)[C@@H](Cc2cccnc2)NC(=O)[C@@H](Cc2ccc(Cl)cc2)NC(=O)[C@@H](Cc2ccc3ccccc3c2)NC(C)=O)C(=O)N[C@@H](CC(C)C)C(=O)N[C@@H](CCCCNC(C)C)C(=O)N2CCC[C@H]2C(=O)N[C@H](C)C(N)=O)cc1 | >80% |  |
| 8.9 nM |  | CC(=O)Nc1ccc(C[C@@H](NC(=O)[C@H](Cc2ccc(NC(=O)C(NC(N)=O)NC(N)=O)cc2)NC(=O)[C@H](CO)NC(=O)[C@@H](Cc2cccnc2)NC(=O)[C@@H](Cc2ccc(Cl)cc2)NC(=O)[C@@H](Cc2ccc3ccccc3c2)NC(C)=O)C(=O)N[C@@H](CC(C)C)C(=O)N[C@@H](CCCCNC(C)C)C(=O)N2CCC[C@H]2C(=O)N[C@H](C)C(N)=O)cc1 | >80% |  |
| 6.1 nM | 0.501 nM | CC(=O)Nc1ccc(C[C@H](NC(=O)[C@H](CO)NC(=O)[C@@H](Cc2cccnc2)NC(=O)[C@@H](Cc2ccc(Cl)cc2)NC(=O)[C@@H](Cc2ccc3ccccc3c2)NC(C)=O)C(=O)N[C@H](Cc2ccc(NC(N)=O)cc2)C(=O)N[C@@H](CC(C)C)C(=O)N[C@@H](CCCCNC(C)C)C(=O)N2CCC[C@H]2C(=O)N[C@H](C)C(N)=O)cc1 (Ac-[d2Nal][dPhe(4-Cl)][d3Pal]S[Phe(4-NH2)](Ac)[dPhe(4-NHCONH2)]L[Lys(iPr)]P[dA]-NH2) |  | Inhibition [6]: >80% |
| 8.1 nM |  | CC(=O)Nc1ccc(C[C@@H](NC(=O)[C@H](Cc2ccc(NC(=O)C[C@@H]3NC(=O)NC3=O)cc2)NC(=O)[C@H](CO)NC(=O)[C@@H](Cc2cccnc2)NC(=O)[C@@H](Cc2ccc(Cl)cc2)NC(=O)[C@@H](Cc2ccc3ccccc3c2)NC(C)=O)C(=O)N[C@@H](CC(C)C)C(=O)N[C@@H](CCCCNC(C)C)C(=O)N2CCC[C@H]2C(=O)N[C@H](C)C(N)=O)cc1 | >80% |  |
| 8.6 nM | 1 nM | CC(=O)Nc1ccc(C[C@@H](NC(=O)[C@H](Cc2ccc(NC(=O)[C@H]3CC(=O)NC(=O)N3)cc2)NC(=O)[C@H](CO)NC(=O)[C@@H](Cc2cccnc2)NC(=O)[C@@H](Cc2ccc(Cl)cc2)NC(=O)[C@@H](Cc2ccc3ccccc3c2)NC(C)=O)C(=O)N[C@@H](CC(C)C)C(=O)N[C@@H](CCCCNC(C)C)C(=O)N2CCC[C@H]2C(=O)N[C@H](C)C(N)=O)cc1 |  | Inhibition [6]: >80% |
